One compound from ChEMBL document CHEMBL4382230, “Structure-activity relationships, biological evaluation and structural studies of novel pyrrolonaphthoxazepines as antitumor agents” (Eur J Med Chem, 2019) can be followed below.

SMILES strings stand for the structures. pIC50: −log10 of the molar value. Converted amounts (≈) assume the structure as drawn. The source made the active and inactive calls. The rule behind the calls is not given here.

Data set [1] concerns the target T1, Tubulin (Homo sapiens) (UniProt P68371+Q9H4B7+P0DPH7+P68366+Q13509+Q71U36+P04350+Q3ZCM7+P07437+P68363+Q9BQE3+Q6PEY2+Q13885+Q9BVA1+Q9BUF5). Kind of data set: Inhibition of tubulin (unknown origin) polymerization at 27.5 uM measured over 70 mins by turbidity method. Type of data set: protein-complex assay. In a few lines: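 Tubulin at 25 µM in GAB buffer (10 mM sodium phosphate, 30% glycerol, 1 mM EGTA, 6 mM MgCl2, 1 mM GTP, pH 6.7) with 27.5 µM compound or DMSO vehicle. Turbidity is read at 355 nm for 70 min at 37 °C. Data are normalized to the initial stable absorbance plateau to correct for compound absorbance.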

The nature of data set [2]: Ratio of IC50 for human A2780AD cells to IC50 for human A2780 cells. Type of data set: functional. In a few lines:
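Relative resistance: IC50 in the P-gp overexpressing resistant line divided by IC50 in the parental line. Both IC50s came from the 48 h MTT assay (serial dilutions, absorbance at 595/690 nm, log-dose response curves, three independent assays).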

The subject of data set [3] is HL-60. Briefly: Induction of autophagy in human HL60 cells assessed as […] in LC3B-2 levels at 10 uM after 16 hrs in presence of lysosomal inhibitor chloroquine by immunoblot analysis. Type of data set: functional, cell-based. In a few lines: (§1)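 HL-60 in serum-supplemented RPMI 1640, or starved in Earle's Balanced Salts for 15 min beforehand, then treated with 10 μM compound with or without 40 μM chloroquine for 1 h 45 min or 16 h. LC3B-II measured by immunoblot, densitometry normalized to actin, three independent experiments, Student's T-test.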
On the technique in general: A western blot detects proteins with antibodies after separation by electrophoresis.

Data set [4] has as its system PC-9. Kind of data set: Induction of apoptosis in human PC9 cells assessed as reduction in cyclin D1 expression at 10 uM after 18 hrs by Western blot analysis. Format: functional, cell-based. In a few lines: (§2)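 PC9 and HCC827 maintained in DMEM with 10% FBS, then exposed to 10 μM compound for 18 h in 5% serum. Caspase 3 activation and cell cycle proteins examined by western blot.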

For data set [5], the system named is PC-9. Kind of data set: Induction of apoptosis in human PC9 cells assessed as increase in p21 expression at 10 uM after 18 hrs by Western blot analysis. Format: functional, cell-based. An outline of the steps: as §2
Data set [6] can be described thus: Solubility of compound in pH 7.4 aqueous solution after 12 hrs by HPLC analysis. Type of data set: physicochemical. In a few lines: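 Water solubility at pH 7.4 measured by HPLC analysis.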
The next data set deals with Ca9-22. Briefly: Cytotoxicity against human Ca9-22 cells after 24 hrs by MTT assay. Format: functional, cell-based. The settings on record: Ca9-22, 24 h.
Data set [7] is described as follows: Chemical stability of compound in pH 7.4 aqueous solution assessed as compound remaining after 24 hrs by HPLC analysis. Type of data set: physicochemical. The settings on record: read-out: Stability.
The subject of data set [8] is NB-4. Briefly: Cell cycle arrest in human NB4 cells assessed as accumulation of cells at G1 phase after 24 hrs by propidium iodide staining-based flow cytometric analysis. Type of data set: functional. An outline of the steps: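 NB4 cultured at 37 °C, 5% CO2 in RPMI-1640 with 10% heat-inactivated FBS. Treated at 50 and 100 nM, 1 and 10 μM for 24 h. Cells fixed/permeabilized in 70% ethanol overnight at 4 °C, then given RNase and 20 μg/ml PI for 30 min. Doublets excluded, 20,000 events per sample; cell-cycle phase distribution analysed.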
A general note: In flow cytometry, cells or beads pass a laser one at a time.

In data set [9] the test system is SCC-4. Kind of data set: Cytotoxicity against human SCC4 cells after 48 hrs by MTT assay. Particulars: SCC-4, 48 h. Type of data set: functional, cell-based. In a few lines:
(§3)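 Cells (NCI-H929 in RPMI-1640 GlutaMAX; SCC4 in DMEM GlutaMAX; 10% FBS, 37 °C, 5% CO2) treated with increasing concentrations for 48 h. IC50 is the mean of three independent experiments.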
A general note: Tetrazolium dyes change colour on reduction, which living cells bring about.

Data set [10] concerns HCC827. Briefly: Induction of apoptosis in human HCC827 cells assessed as reduction in cyclin D1 expression at 10 uM after 18 hrs by Western blot analysis. Format: functional, cell-based. In a few lines:
as §2

Data set [11] concerns the target T1, Tubulin (Homo sapiens). Briefly: Binding affinity to tubulin (unknown origin) by analytical ultracentrifugation.
The test system of data set [12] is NCI-H929. Briefly: Induction of apoptosis in human NCI-H929 cells at 500 nM after 48 hrs by Annexin V/propidium iodide staining-based flow cytometric analysis relative to control. Type of data set: functional. In a few lines: (§4)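 Seeding density: NCI-H929 and Ca9.22 at 30×10^4 cells/mL, SCC4 at 15×10^4 cells/mL. Cells exposed 48 h to compound (500 nM; 50 μM in SCC4 for one compound) or vehicle (1% EtOH v/v). Annexin V/PI staining, flow cytometry, 10,000 cells gated on vehicle-treated cells. Three independent experiments, mean ± S.E.M, T-test.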

Another data set has as its system B16-F1. Briefly: Cytotoxicity against mouse B16-F1 cells assessed as reduction in cell survival at 0.1 to 10 uM after 18 hrs by MTT assay. Format: functional, cell-based. An outline of the steps:
(§5)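 Seeded at 2,500 cells/well in medium with 10% serum. After adhesion, exposed to 0.1, 1 and 10 μM in medium with 5% serum for 18 h. Medium then replaced with fresh medium containing 1.2 mM MTT for 4 h; formazan dissolved in DMSO, absorbance at 540 nm. Results given as % of basal response.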

In the next data set the test system is B16-F10. Kind of data set: Cytotoxicity against mouse B16F10 cells assessed as reduction in cell survival at 0.1 to 10 uM after 18 hrs by MTT assay. Format: functional, cell-based. In a few lines:
as §5

Data set [13] has as its system NCI-H929. Kind of data set: Cytotoxicity against human NCI-H929 cells after 48 hrs by MTT assay. Type of data set: functional, cell-based. Particulars: NCI-H929, 48 h. In a few lines: as §3
The subject of data set [14] is HCC827. Briefly: Induction of apoptosis in human HCC827 cells assessed as increase in caspase-3 expression at 10 uM after 18 hrs by Western blot analysis. Type of data set: functional, cell-based. In a few lines: as §2
Data set [15] has as its system HL-60. Kind of data set: Induction of autophagy in serum starved human HL60 cells assessed as increase in LC3B-2 levels at 10 uM after 105 mins in presence of lysosomal inhibitor chloroquine by immunoblot analysis. Format: functional, cell-based. In a few lines: as §1
Another data set relates to NIH3T3. Briefly: Cytotoxicity against mouse NIH/3T3 cells after 48 hrs by MTT assay. Type of data set: cell-based. The settings on record: NIH3T3, 48 h. An outline of the steps:
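Cells seeded at 12,000 to 17,000 per well depending on line, incubated overnight, then given serial dilutions of ligand for 48 h. MTT at 2.5 mg/mL added for 4 h at 37 °C, formazan solubilized overnight (10% SDS, 45% dimethylformamide, pH 5.5), absorbance read at 595/690 nm. IC50 from log-dose response curves; mean ± SE of three independent assays.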

A short description of data set [16]: Apparent solubility of compound in sodium phosphate buffer at 15 uM after 20 mins. Type of data set: physicochemical.
Data set [17] relates to SCC-4. Briefly: Induction of apoptosis in human SCC4 cells at 500 nM after 48 hrs by Annexin V/propidium iodide staining-based flow cytometric analysis relative to control. Type of data set: functional. An outline of the steps: as §4
Data set [18] has as its system NB-4. Kind of data set: Induction of differentiation in human NB4 cells at 500 nM after 24 hrs in presence of ATRA by CD11c staining-based flow cytometric analysis. Type of data set: functional, cell-based. An outline of the steps: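 NB4 exposed to 0.5 μM compound together with 1 μM ATRA for 24 h. Cells stained with PE-conjugated CD11c (mouse IgG1-PE control) for 1 h at 4 °C in the dark, washed, resuspended in PBS with propidium iodide (0.25 μg/mL), then analysed by flow cytometry. Biological triplicates, mean ± S.E.M.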

`CC(=O)OC1=C(c2cccc3ncccc23)Oc2cc3ccccc3cc2-n2cccc21`: on Tubulin (Homo sapiens) [1], the inhibition result was “Active”. Also, the “Ratio IC50” value in [2] turned out to be 1.15. The outcome in the data set with HL-60 [3], in the data set on PC-9 [4], with PC-9 [5], with HCC827 [10], in the data set on B16-F1 and with B16-F10 was Active. The outcome with HCC827 [14], in the data set with HL-60 [15] and with NB-4 [18] was Active. Moreover, the concentration in solution in data set [6] (solubility at 12 h) was 458 µM (≈ 192 µg/mL). Besides, the pIC50 – broadly, the IC50 on a negative log10 scale, so that one unit is a factor of ten – in the data set on Ca9-22 is 4.50; in the data set on SCC-4 [9], 6.65; with NCI-H929 [13] it was 6.44; in the data set on NIH3T3, 7.38. The remaining at 24 h in data set [7] came to 95.6%. Moreover, the Activity entry in the data set on NB-4 [8] is “Dose-dependent effect”; with NCI-H929 [12], more than 40%; with SCC-4 [17], more than 40%. The same compound yielded a Kb at Tubulin (Homo sapiens) [11] of 7 ×10⁷ /M. Besides, the solubility (as a rule, the concentration that dissolves in the medium under given conditions) at 20 min, 15 µM in data set [16] was determined as 0.17 µM (≈ 0.0711 µg/mL).
